In ChEMBL document CHEMBL1151437, “Activity of a potent hepatitis C virus polymerase inhibitor in the chimpanzee model” (Antimicrob Agents Chemother, 2007):
pEC50, pIC50: −log10 of the molar value.

Legend:
[1] = Cmax in monkey at 5 mg/kg, po; assay type: ADME, organism-based, Macaca mulatta; set-up: dose 5 mg/kg, route oral; settings: rhesus monkey, in vivo
In short: (§1)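 Rats, dogs and monkeys received one oral 5 mg/kg dose in polyethylene glycol 400. Serum was sampled at 0.3, 0.5, 1, 2, 4, 6, 9, 12 and 24 h. Plasma drug was extracted by acetonitrile protein precipitation with internal standard and quantified by LC-MS against spiked standards (peak-area ratio, linear regression). Limit of quantitation was about 20 ng/ml.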

[2] = Tmax in dog at 5 mg/kg, po; assay type: ADME, organism-based, Canis lupus familiaris; set-up: dose 5 mg/kg, route oral; settings: in vivo; in short: as §1
Hepatitis C virus [3] = assay: Drug resistance, ratio of EC50 for HCV 1a H77 with NS5B polymerase G554D mutation to EC50 for wild type HCV 1a H77 infected in chimpanzee measured on day 16; assay type: functional, Hepacivirus hominis, genotype 1a H77
Hepatitis C virus [4] = assay: Antiviral activity against HCV 1a H77 infected in chimpanzee assessed as reduction in viral load at 30 mg/kg, po BID for 14 days measured on day 2 postdosing; assay type: functional, Hepacivirus hominis, genotype 1a H77
In short: (§2)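 One chimpanzee infected with genotype 1a and one with genotype 1b were dosed orally with 30 mg/kg BID for 14 days. Serum viral load was measured by TaqMan quantitative RT-PCR. A pretreatment serum sample (day 0) served as the baseline.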

[5] = Oral bioavailability in dog at 5 mg/kg; assay type: ADME, organism-based, Canis lupus familiaris; settings: in vivo
Hepatitis C virus [6] = assay: Drug resistance, ratio of EC50 for HCV 1a H77 with NS5B polymerase G554D mutation to EC50 for wild type HCV 1a H77 infected in chimpanzee measured on day 2; assay type: functional, Hepacivirus hominis, genotype 1a H77
Hepatitis C virus [7] = assay: Inhibition of HCV 1b strain N NS5B polymerase by [3H]UTP incorporation assay; set-up: species or system Hepatitis C virus subtype 1b
[8] = Oral bioavailability in monkey at 5 mg/kg; assay type: ADME, organism-based, Macaca mulatta; settings: rhesus monkey, in vivo
[9] = AUC in dog at 5 mg/kg, po; assay type: ADME, organism-based, Canis lupus familiaris; set-up: dose 5 mg/kg, route oral; settings: plasma; in short: as §1
Hepatitis C virus [10] = assay: Antiviral activity against HCV 1b strain N after 4 days by RT-PCR; assay type: functional, organism-based, Hepacivirus hominis; settings: genotype 1b strain N, 96 h
In short: (§3)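 Subgenomic replicon cells (genotype 1b strain N, or chimeric 1a H77/1b Con1) grown in DMEM with 10% FBS and 400 µg/ml G418. Next day, the medium was switched to 5% FBS with inhibitor in half-log dilutions. After 4 days, total RNA was extracted and replicon RNA copies were counted by TaqMan real-time RT-PCR. Potency came from the fall in copy number.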

Hepatitis C virus [11] = assay: Antiviral activity against HCV 1a H77 with NS5B polymerase G554D mutation infected in chimpanzee measured on day 16; assay type: functional, organism-based, Hepacivirus hominis; settings: genotype 1a H77, 384 h
Hepatitis C virus [12] = assay: Drug resistance, ratio of EC50 for HCV 1b strain N with NS5B polymerase C316Y mutation to EC50 for wild type HCV 1b strain N infected in chimpanzee measured on day 11; assay type: functional, Hepacivirus hominis, genotype 1b strain N
Hepatitis C virus [13] = assay: Drug resistance, ratio of EC50 for HCV 1a H77 with NS5B polymerase Y448C mutation to EC50 for wild type HCV 1a H77 infected in chimpanzee measured on day 28; assay type: functional, Hepacivirus hominis, genotype 1a H77
Hepatitis C virus [14] = assay: Antiviral activity against HCV 1b strain N with NS5B polymerase C316Y mutation infected in chimpanzee measured on day 28; assay type: functional, organism-based, Hepacivirus hominis; settings: genotype 1b strain N, 672 h
Hepatitis C virus [15] = assay: Antiviral activity against HCV 1b strain N with NS5B polymerase C316Y mutation infected in chimpanzee measured on day 2; assay type: functional, organism-based, Hepacivirus hominis; settings: genotype 1b strain N, 48 h
Hepatitis C virus [16] = assay: Antiviral activity against HCV 1b strain N with NS5B polymerase C316Y mutation infected in chimpanzee measured on day 5; assay type: functional, organism-based, Hepacivirus hominis; settings: genotype 1b strain N, 120 h
Hepatitis C virus [17] = assay: Antiviral activity against HCV 1a H77 with NS5B polymerase Y448C mutation infected in chimpanzee measured on day 28; assay type: functional, organism-based, Hepacivirus hominis; settings: genotype 1a H77, 672 h
Hepatitis C virus [18] = assay: Antiviral activity against HCV 1a H77 with NS5B polymerase G554D mutation infected in chimpanzee measured on day 5; assay type: functional, organism-based, Hepacivirus hominis; settings: genotype 1a H77, 120 h
Hepatitis C virus [19] = assay: Antiviral activity against wild type HCV 1b strain N infected in chimpanzee; assay type: functional, organism-based, Hepacivirus hominis; settings: genotype 1b strain N
[20] = Tmax in monkey at 5 mg/kg, po; assay type: ADME, organism-based, Macaca mulatta; set-up: dose 5 mg/kg, route oral; settings: rhesus monkey, in vivo; in short: as §1
[21] = AUC in rat at 5 mg/kg, po; assay type: ADME, organism-based; set-up: dose 5 mg/kg, route oral; settings: plasma; in short: as §1
[22] = Half life in dog at 5 mg/kg, po; assay type: ADME, organism-based, Canis lupus familiaris; set-up: dose 5 mg/kg, route oral; settings: in vivo; in short: as §1
[23] = Tmax in rat at 5 mg/kg, po; assay type: ADME, organism-based; set-up: dose 5 mg/kg, route oral; settings: in vivo; in short: as §1
Hepatitis C virus [24] = assay: Antiviral activity against HCV 1b strain N with NS5B polymerase C316Y mutation infected in chimpanzee measured on day 11; assay type: functional, organism-based, Hepacivirus hominis; settings: genotype 1b strain N, 264 h
Hepatitis C virus [25] = assay: Antiviral activity against HCV 1b strain N after 4 days by RT-PCR in presence of 40% human serum; assay type: functional, organism-based, Hepacivirus hominis; settings: genotype 1b strain N, 96 h
In short: (§4)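 They were exposed for 4 days to half-log inhibitor dilutions in medium with 5% FBS plus 40% human serum, to assess protein binding. Replicon RNA copy number was then measured by TaqMan real-time RT-PCR on extracted total RNA.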

Hepatitis C virus [26] = assay: Antiviral activity against HCV 1b strain N infected in chimpanzee assessed as reduction in viral load at 30 mg/kg, po BID for 14 days measured on day 2 postdosing; assay type: functional, Hepacivirus hominis, genotype 1b strain N; in short: as §2
Hepatitis C virus [27] = assay: Ratio of EC50 for HCV 1b strain N in presence of 40% human serum to EC50 for HCV 1b strain N in absence of human serum; assay type: functional, Hepacivirus hominis, genotype 1b strain N
In short: (§5)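 Cells carrying the subgenomic replicon (genotype 1b strain N, or chimeric 1a H77/1b Con1) were maintained in DMEM with 10% FBS and 400 µg/ml G418. The next day they were given medium with 5% FBS and half-log inhibitor dilutions, with or without 40% human serum, for 4 days. Replicon RNA copy number was measured by TaqMan RT-PCR.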

Hepatitis C virus [28] = assay: Antiviral activity against HCV 1a H77 with NS5B polymerase G554D mutation infected in chimpanzee measured on day 2; assay type: functional, organism-based, Hepacivirus hominis; settings: genotype 1a H77, 48 h
Hepatitis C virus [29] = assay: Drug resistance, ratio of EC50 for HCV 1b strain N with NS5B polymerase C316Y mutation to EC50 for wild type HCV 1b strain N infected in chimpanzee measured on day 2; assay type: functional, Hepacivirus hominis, genotype 1b strain N
Hepatitis C virus [30] = assay: Drug resistance, ratio of EC50 for HCV 1a H77 with NS5B polymerase G554D mutation to EC50 for wild type HCV 1a H77 infected in chimpanzee measured on day 5; assay type: functional, Hepacivirus hominis, genotype 1a H77
Hepatitis C virus [31] = assay: Drug resistance, ratio of EC50 for HCV 1b strain N with NS5B polymerase C316Y mutation to EC50 for wild type HCV 1b strain N infected in chimpanzee measured on day 5; assay type: functional, Hepacivirus hominis, genotype 1b strain N
[32] = AUC in monkey at 5 mg/kg, po; assay type: ADME, organism-based, Macaca mulatta; set-up: dose 5 mg/kg, route oral; settings: rhesus monkey, plasma; in short: as §1
Hepatitis C virus [33] = assay: Ratio of EC50 for HCV 1a H77 in presence of 40% human serum to EC50 for HCV 1a H77 in absence of human serum; assay type: functional, Hepacivirus hominis, genotype 1a H77; in short: as §5
[34] = Half life in rat at 5 mg/kg, po; assay type: ADME, organism-based; set-up: dose 5 mg/kg, route oral; settings: in vivo; in short: as §1
[35] = Cmax in rat at 5 mg/kg, po; assay type: ADME, organism-based; set-up: dose 5 mg/kg, route oral; settings: in vivo; in short: as §1
[36] = Cmax in HCV 1a H77 infected chimpanzee at 30 mg/kg, po BID for 14 days measured after 2 hrs of postdose; assay type: ADME, organism-based, Pan troglodytes; set-up: dose 30 mg/kg, route oral; settings: in vivo
In short: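 Chimpanzees were dosed orally at 30 mg/kg BID for 14 days. Plasma drug was measured by LC-MS. For the genotype 1a animal, the value is the mean of three samples taken 2 h after the a.m. dose on days 2, 3 and 4.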

[37] = Cmax in dog at 5 mg/kg, po; assay type: ADME, organism-based, Canis lupus familiaris; set-up: dose 5 mg/kg, route oral; settings: in vivo; in short: as §1
Hepatitis C virus [38] = assay: Drug resistance, ratio of EC50 for HCV 1b strain N with NS5B polymerase C316Y mutation to EC50 for wild type HCV 1b strain N infected in chimpanzee measured on day 28; assay type: functional, Hepacivirus hominis, genotype 1b strain N
[39] = Cmax in HCV 1b strain N infected chimpanzee at 30 mg/kg, po BID for 14 days measured after 2 hrs of postdose; assay type: ADME, organism-based, Pan troglodytes; set-up: dose 30 mg/kg, route oral; settings: in vivo
Hepatitis C virus [40] = assay: Antiviral activity against HCV 1a H77 after 4 days by RT-PCR; assay type: functional, organism-based, Hepacivirus hominis; settings: genotype 1a H77, 96 h; in short: as §3
[41] = Half life in monkey at 5 mg/kg, po; assay type: ADME, organism-based, Macaca mulatta; set-up: dose 5 mg/kg, route oral; settings: rhesus monkey, in vivo; in short: as §1
[42] = Oral bioavailability in rat at 5 mg/kg; assay type: ADME, organism-based; settings: in vivo
[43] = Inhibition of HCV 1a H77 NS5B polymerase by [3H]UTP incorporation assay; set-up: species or system Hepatitis C virus (isolate H77)
Hepatitis C virus [44] = assay: Antiviral activity against HCV 1a H77 after 4 days by RT-PCR in presence of 40% human serum; assay type: functional, organism-based, Hepacivirus hominis; settings: genotype 1a H77, 96 h; in short: as §4

SMILES: CC(C)CC[C@@]1(C)C(=O)C(C2=NS(=O)(=O)c3cc(NS(C)(=O)=O)ccc3N2)=C(O)c2ccccc21
- Cmax [1]: 520 ng/mL
- Tmax [2]: 0.4 h
- fold change (FC) (Hepatitis C virus [3]): 3.9
- log10cfu (Hepatitis C virus [4]): 1.4 /ml
- bioavailability [5]: 89.3%
- fold change (FC) (Hepatitis C virus [6]): 2.2
- pIC50 (Hepatitis C virus [7]): 9.48
- bioavailability [8]: 15.2%
- AUC [9]: 10500 ng·h/mL
- pEC50 (Hepatitis C virus [10]): 8.52
- pEC50 (Hepatitis C virus [11]): 7.86
- fold change (FC) (Hepatitis C virus [12]): 2000
- fold change (FC) (Hepatitis C virus [13]): 2.3
- pEC50 (Hepatitis C virus [14]): 6.46
- pEC50 (Hepatitis C virus [15]): 7.60
- pEC50 (Hepatitis C virus [16]): 5.92
- pEC50 (Hepatitis C virus [17]): 8.09
- pEC50 (Hepatitis C virus [18]): 8.35
- pEC50 (Hepatitis C virus [19]): 9.05
- Tmax [20]: 2.7 h
- AUC [21]: 3300 ng·h/mL
- half-life [22]: 10.7 h
- Tmax [23]: 4.2 h
- pEC50 (Hepatitis C virus [24]): 5.74
- pEC50 (Hepatitis C virus [25]): 7.38
- log10cfu (Hepatitis C virus [26]): 2.5 /ml
- fold change (FC) (Hepatitis C virus [27]): 15
- pEC50 (Hepatitis C virus [28]): 8.11
- fold change (FC) (Hepatitis C virus [29]): 28
- fold change (FC) (Hepatitis C virus [30]): 1.3
- fold change (FC) (Hepatitis C virus [31]): 1330
- AUC [32]: 1500 ng·h/mL
- fold change (FC) (Hepatitis C virus [33]): 13
- half-life [34]: 7.6 h
- Cmax [35]: 310 ng/mL
- Cmax [36]: 5490 ng/mL
- Cmax [37]: 1940 ng/mL
- fold change (FC) (Hepatitis C virus [38]): 389
- Cmax [39]: 8590 ng/mL
- pEC50 (Hepatitis C virus [40]): 7.96
- half-life [41]: 1.9 h
- bioavailability [42]: 62.7%
- pIC50 [43]: 8.90
- pEC50 (Hepatitis C virus [44]): 6.84

SMILES: COc1ccc2c(O[C@@H]3C[C@H]4C(=O)N[C@]5(C(=O)O)C[C@H]5/C=C\CCCCC[C@H](NC(=O)OC5CCCC5)C(=O)N4C3)cc(-c3csc(NC(C)C)n3)nc2c1 [CILUPREVIR]
- fold change (FC) (Hepatitis C virus [3]): 0.9
- fold change (FC) (Hepatitis C virus [6]): 0.9
- pEC50 (Hepatitis C virus [11]): 8.55
- fold change (FC) (Hepatitis C virus [12]): 0.8
- fold change (FC) (Hepatitis C virus [13]): 1.1
- pEC50 (Hepatitis C virus [14]): 8.89
- pEC50 (Hepatitis C virus [15]): 8.89
- pEC50 (Hepatitis C virus [16]): 8.89
- pEC50 (Hepatitis C virus [17]): 8.48
- pEC50 (Hepatitis C virus [18]): 8.51
- pEC50 (Hepatitis C virus [19]): 8.85
- pEC50 (Hepatitis C virus [24]): 8.96
- pEC50 (Hepatitis C virus [28]): 8.57
- fold change (FC) (Hepatitis C virus [29]): 1
- fold change (FC) (Hepatitis C virus [30]): 1
- fold change (FC) (Hepatitis C virus [31]): 1.1
- fold change (FC) (Hepatitis C virus [38]): 1
